Drawing on ChEMBL document CHEMBL3102806, “1,2,4-Triazole/oxime hybrids as new strategy for nitric oxide donors: Synthesis, anti-inflammatory, ulceroginicity and antiproliferative activities” (Eur J Med Chem, 2014), this text covers inhibition in vivo, UI and Activity for 16 compounds.

Data set [1] deals with Rattus norvegicus. Put plainly: Antiinflammatory activity in albino rat assessed as inhibition of carrageenan-induced paw edema at 0.28 mmol/kg, po administered 30 mins prior to carrageenan-challenge measured after 1 hr relative to control. It counts as functional. The method in brief: (§1)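 Male albino rats in groups of four were fasted 24 h with water allowed. Dosing was oral at 0.28 mmol/kg, suspended in 0.5% w/v CMC; controls got CMC alone. After 30 min, 0.1 ml of 1% carrageenan in saline went subplantar into the right hind paw and saline into the left. Paw thickness was read by caliper before and at 1–5 h. % inhibition = [(VR−VL)control−(VR−VL)treated]/(VR−VL)control ×100. Mean ± SEM, n = 4, one-way ANOVA vs control.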
(Carrageenan injected into the paw causes an acute inflammation.)

The subject of data set [2] is Rattus norvegicus. Put plainly: Antiinflammatory activity in albino rat assessed as inhibition of carrageenan-induced paw edema at 0.28 mmol/kg, po administered 30 mins prior to carrageenan-challenge measured after 4 hrs relative to control. The class given is functional. Put shortly:
as §1

The test system of data set [3] is Rattus norvegicus. Put plainly: Ulcerogenic activity in albino rat carrageenan-induced paw edema model assessed as ulcer index at 0.28 mmol/kg, po (reference value: 0.60 +/- 0.05). To be noted: in vivo. It counts as toxicity, organism-based. Put shortly:
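Rats given the compound orally at 0.28 mmol/kg, suspended in 0.5% aqueous CMC; vehicle-only control, n = 4 per group. Gastric ulcers graded by area: I (<1 mm²), II (1–3 mm²), III (>3 mm²). Ulcer index = 1×(level I count) + 2×(level II) + 3×(level III). Mean ± SEM, one-way ANOVA versus control.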

Data set [4] concerns Rattus norvegicus. Kind of data set: Antiinflammatory activity in albino rat assessed as inhibition of carrageenan-induced paw edema at 0.28 mmol/kg, po administered 30 mins prior to carrageenan-challenge measured after 2 hrs relative to control. It counts as functional. The method in brief:
as §1

Data set [5] relates to Rattus norvegicus. Put plainly: Antiinflammatory activity in albino rat assessed as inhibition of carrageenan-induced paw edema at 0.28 mmol/kg, po administered 30 mins prior to carrageenan-challenge measured after 5 hrs relative to control. It counts as functional. The method in brief:
as §1

In data set [6] the test system is Rattus norvegicus. Kind of data set: Antiinflammatory activity in albino rat assessed as inhibition of carrageenan-induced paw edema at 0.28 mmol/kg, po administered 30 mins prior to carrageenan-challenge measured after 3 hrs relative to control. It counts as functional. The method in brief:
as §1

Data set [7] is described as follows: Induction of nitric oxide release in phosphate buffer at 10^-4 M at pH 7.4 after 2 hrs by Griess colorimetric method in presence of N-acetylcysteine. Conditions: pH 7.4, 2 h, 100 µM; call rule not given here. The class given is physicochemical. Put shortly:
(§2)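 Final drug concentration 10^-4 M, added from DMF into 1:1 50 mM phosphate buffer (pH 7.4)/MeOH containing 5 × 10^-4 M N-acetylcysteine, at 37 °C. Nitrite read with Griess reagent after 10 min at room temperature, absorbance at 546 nm. Calibration with sodium nitrite standards (10–80 nmol/ml). Reported as mol NO per mol, n = 4 reaction mixtures.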
On the technique in general: Nitrite, measured by Griess reagent, commonly stands in for NO production.

The nature of data set [8]: Induction of nitric oxide release in phosphate buffer at 10^-4 M at pH 7.4 after 3 hrs by Griess colorimetric method in presence of N-acetylcysteine. Conditions: pH 7.4, 3 h, 100 µM. The class given is physicochemical. Put shortly:
as §2

Data set [9] is described as follows: Induction of nitric oxide release in phosphate buffer at 10^-4 M at pH 7.4 after 5 hrs by Griess colorimetric method in presence of N-acetylcysteine. It counts as physicochemical. To be noted: pH 7.4, 5 h, 100 µM. The method in brief:
as §2

Data set [10] in a line: Induction of nitric oxide release in phosphate buffer at 10^-4 M at pH 7.4 after 1 hr by Griess colorimetric method in presence of N-acetylcysteine. It counts as physicochemical. Conditions: pH 7.4, 1 h, 100 µM. Put shortly: as §2
Data set [11] in a line: Induction of nitric oxide release in phosphate buffer at 10^-4 M at pH 7.4 after 6 hrs by Griess colorimetric method in presence of N-acetylcysteine. The class given is physicochemical. Conditions: pH 7.4, 6 h, 100 µM. Put shortly:
as §2

A short description of data set [12]: Induction of nitric oxide release in phosphate buffer at 10^-4 M at pH 7.4 after 4 hrs by Griess colorimetric method in presence of N-acetylcysteine. The class given is physicochemical. Conditions: pH 7.4, 4 h, 100 µM. The method in brief:
as §2

Data set [13] is described as follows: Induction of nitric oxide release in HCl buffer at 10^-4 M at pH 1 after 1 hr by Griess colorimetric method in presence of N-acetylcysteine. The class given is physicochemical. Conditions: pH 1, 1 h, 100 µM. The method in brief:
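Same Griess nitrite procedure at 10^-4 M final drug with N-acetylcysteine at 37 °C, but with 0.1 N HCl (pH 1) in place of the pH 7.4 phosphate buffer. Absorbance at 546 nm against a sodium nitrite calibration curve.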

Take `C=CCn1c(SCC(=O)Nc2ccc(C(C)=O)cc2)nnc1-c1ccccc1`: the inhibition in vivo at 280 µmol/kg with Rattus norvegicus [1] amounted to 48%; with Rattus norvegicus [2] it was 70%; in the data set on Rattus norvegicus [4], 52%; in the data set on Rattus norvegicus [5] it was 63%; in the data set on Rattus norvegicus [6], 54%. Also, in the data set with Rattus norvegicus [3], the UI is 9.3.
With `C=CCn1c(SCC(=O)Nc2ccc(C(C)=O)cc2)nnc1-c1ccc(OC)cc1`, the inhibition in vivo at 280 µmol/kg with Rattus norvegicus [1] is 50%; in the data set with Rattus norvegicus [2], 68%; in the data set with Rattus norvegicus [4], 51%; with Rattus norvegicus [5], 66%; in the data set with Rattus norvegicus [6], 52%. For the same compound, the UI in the data set on Rattus norvegicus [3] is 8.66.
With `C=CCn1c(SCC(=O)Nc2ccc(C(C)=O)cc2)nnc1-c1cc(OC)c(OC)c(OC)c1`, the inhibition in vivo at 280 µmol/kg with Rattus norvegicus [1] amounted to 48%; with Rattus norvegicus [2], 68%; in the data set on Rattus norvegicus [4] it was 54%; in the data set on Rattus norvegicus [5], 64%; with Rattus norvegicus [6], 55%. Moreover, the UI in the data set with Rattus norvegicus [3] amounted to 6.49.
For the compound `CCn1c(SCC(=O)Nc2ccc(C(C)=O)cc2)nnc1-c1ccccc1`, the inhibition in vivo at 280 µmol/kg in the data set with Rattus norvegicus [1] stood at 50%; in the data set on Rattus norvegicus [2], 69%; in the data set with Rattus norvegicus [4] it was 53%; in the data set on Rattus norvegicus [5], 66%; in the data set with Rattus norvegicus [6], 56%. In the data set on Rattus norvegicus [3], the UI was 7.12.
In the case of `CCn1c(SCC(=O)Nc2ccc(C(C)=O)cc2)nnc1-c1ccc(OC)cc1`, the inhibition in vivo at 280 µmol/kg in the data set with Rattus norvegicus [1] was found to be 51%; with Rattus norvegicus [2] it was 65%; with Rattus norvegicus [4] it was 54%; in the data set with Rattus norvegicus [5], 62%; in the data set with Rattus norvegicus [6], 57%. In the data set with Rattus norvegicus [3], the UI turned out to be 10.52.
For `CCn1c(SCC(=O)Nc2ccc(C(C)=O)cc2)nnc1-c1ccc(OC)c(OC)c1`, the inhibition in vivo at 280 µmol/kg in the data set on Rattus norvegicus [1] was 56%; with Rattus norvegicus [2], 69%; in the data set on Rattus norvegicus [4] it was 59%; with Rattus norvegicus [5], 66%; in the data set on Rattus norvegicus [6], 62%. For the same compound, the UI with Rattus norvegicus [3] worked out at 3.6.
As for `CCn1c(SCC(=O)Nc2ccc(C(C)=O)cc2)nnc1-c1cc(OC)c(OC)c(OC)c1`, the inhibition in vivo at 280 µmol/kg in the data set on Rattus norvegicus [1] is 46%; in the data set on Rattus norvegicus [2], 68%; in the data set on Rattus norvegicus [4], 50%; with Rattus norvegicus [5], 64%; in the data set with Rattus norvegicus [6], 54%. In addition, the UI in the data set on Rattus norvegicus [3] was determined as 3.34.
Turning to `CC(=O)c1ccc(NC(=O)CSc2nnc(-c3ccccc3)n2-c2ccccc2)cc1`, the inhibition in vivo at 280 µmol/kg in the data set on Rattus norvegicus [1] was 41%; with Rattus norvegicus [2], 67%; in the data set on Rattus norvegicus [4] it was 49%; in the data set with Rattus norvegicus [5], 63%; in the data set on Rattus norvegicus [6], 62%. Also, in the data set with Rattus norvegicus [3], the UI amounted to 3.38.
For the compound `COc1ccc(-c2nnc(SCC(=O)Nc3ccc(C(C)=O)cc3)n2-c2ccccc2)cc1`, the inhibition in vivo at 280 µmol/kg in the data set on Rattus norvegicus [1] was 29%; in the data set with Rattus norvegicus [2], 63%; with Rattus norvegicus [4], 42%; with Rattus norvegicus [5], 60%; in the data set on Rattus norvegicus [6], 58%. The UI in the data set with Rattus norvegicus [3] stood at 5.53.
Turning to `COc1cc(-c2nnc(SCC(=O)Nc3ccc(C(C)=O)cc3)n2-c2ccccc2)cc(OC)c1OC`, the inhibition in vivo at 280 µmol/kg in the data set on Rattus norvegicus [1] was 49%; with Rattus norvegicus [2], 68%; in the data set on Rattus norvegicus [4], 54%; with Rattus norvegicus [5], 63%; in the data set on Rattus norvegicus [6] it was 55%. The UI with Rattus norvegicus [3] was 4.38.
With `C=CCn1c(SCC(=O)Nc2ccc(/C(C)=N/O)cc2)nnc1-c1ccccc1`, the inhibition in vivo at 280 µmol/kg with Rattus norvegicus [1] worked out at 61%; with Rattus norvegicus [2], 73%; with Rattus norvegicus [4], 63%; in the data set with Rattus norvegicus [5], 71%; in the data set with Rattus norvegicus [6], 73%. The Activity in data set [7] is reported as 0.2 mol/mol; in data set [8] it was 0.22 mol/mol; in data set [9], 0.16 mol/mol; in data set [10] it was 0.15 mol/mol; in data set [11], 0.15 mol/mol; in data set [12] it was 0.24 mol/mol. Also, the Activity entry in data set [13] is “Not Active”. In addition, in the data set on Rattus norvegicus [3], the UI came to 0.64.
With `C=CCn1c(SCC(=O)Nc2ccc(/C(C)=N/O)cc2)nnc1-c1ccc(OC)cc1`, the inhibition in vivo at 280 µmol/kg in the data set with Rattus norvegicus [1] worked out at 54%; in the data set with Rattus norvegicus [2], 75%; with Rattus norvegicus [4], 59%; in the data set with Rattus norvegicus [5], 72%; in the data set on Rattus norvegicus [6], 63%. The Activity in [7] was determined as 0.17 mol/mol; in data set [8], 0.23 mol/mol; in [9], 0.23 mol/mol; in data set [10], 0.15 mol/mol; in data set [11], 0.16 mol/mol; in data set [12] it was 0.32 mol/mol. In data set [13], the Activity entry was “Not Active”. In addition, the UI in the data set on Rattus norvegicus [3] is 2.69.
`CCn1c(SCC(=O)Nc2ccc(/C(C)=N/O)cc2)nnc1-c1ccc(OC)cc1`: the inhibition in vivo at 280 µmol/kg in the data set on Rattus norvegicus [1] was 54%; in the data set on Rattus norvegicus [2] it was 73%; in the data set with Rattus norvegicus [4], 58%; with Rattus norvegicus [5], 65%; with Rattus norvegicus [6], 60%. Moreover, the Activity in data set [7] came to 0.2 mol/mol; in [8] it was 0.24 mol/mol; in data set [9] it was 0.24 mol/mol; in [10], 0.16 mol/mol; in [11], 0.23 mol/mol; in data set [12], 0.29 mol/mol. Also, the Activity entry in data set [13] is reported as “Not Active”. The UI with Rattus norvegicus [3] is 1.04.
With `CCn1c(SCC(=O)Nc2ccc(/C(C)=N/O)cc2)nnc1-c1ccc(OC)c(OC)c1`, the inhibition in vivo at 280 µmol/kg was 53% with Rattus norvegicus [1]; 75% in the data set with Rattus norvegicus [2]; 65% in the data set on Rattus norvegicus [4]; 73% in the data set on Rattus norvegicus [5]; 66% in the data set with Rattus norvegicus [6]. In addition, the Activity in data set [7] is on record as 0.19 mol/mol; in data set [8] it was 0.25 mol/mol; in data set [9], 0.36 mol/mol; in [10], 0.15 mol/mol; in data set [11], 0.32 mol/mol; in data set [12] it was 0.43 mol/mol. In data set [13], the Activity result is listed as “Not Active”. Further, the UI in the data set on Rattus norvegicus [3] was determined as 3.43.
Consider `COc1ccc(-c2nnc(SCC(=O)Nc3ccc(/C(C)=N/O)cc3)n2-c2ccccc2)cc1`, for which the inhibition in vivo at 280 µmol/kg in the data set on Rattus norvegicus [1] is 45%; in the data set on Rattus norvegicus [2], 69%; with Rattus norvegicus [4] it was 56%; with Rattus norvegicus [5], 58%; with Rattus norvegicus [6] it was 57%. For the same compound, the Activity in [7] worked out at 0.17 mol/mol; in [8], 0.24 mol/mol; in [9], 0.24 mol/mol; in data set [10] it was 0.13 mol/mol; in data set [11], 0.23 mol/mol; in data set [12] it was 0.29 mol/mol. In addition, the Activity result in data set [13] is “Not Active”. The UI in the data set with Rattus norvegicus [3] is 1.61.
Regarding `COc1ccc(-c2nnc(SCC(=O)Nc3ccc(C(C)=O)cc3)n2-c2ccccc2)cc1OC`, the inhibition in vivo at 280 µmol/kg was 28% in the data set with Rattus norvegicus [1]; 62% with Rattus norvegicus [2]; 43% with Rattus norvegicus [4]; 55% in the data set on Rattus norvegicus [5]; 51% in the data set on Rattus norvegicus [6]. The UI in the data set on Rattus norvegicus [3] was 8.64.

A word on the inhibition in vivo: it is the share of the control response that was lost under treatment.
